Results published in ChEMBL document CHEMBL1255501, “Heteroresistance of Cryptococcus gattii to fluconazole” (2010).
The source made the active and inactive calls. No cut-off for these calls is given here.

Key:
[1] = tested on: Cryptococcus gattii species complex; assay: Antimicrobial activity against Cryptococcus gattii serotype B isolate RAM-005 assessed as concentration required for heteroresistance; format: functional, Cryptococcus bacillisporus
[2] = tested on: Cryptococcus gattii species complex; assay: Antimicrobial activity against Cryptococcus gattii serotype B isolate NIH190 assessed as heteroresistant isolates at 2 ug/ml; format: functional, Cryptococcus bacillisporus
Summary of the method: (§1)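 Population analysis: cells suspended in sterile saline at 1 × 10³ to 4 × 10³ CFU/ml and plated on plain YPD agar or YPD agar with various fluconazole concentrations. Plates incubated at 30°C for 72 h. The resistant subpopulation at each concentration is recorded as a percentage of the population.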

[3] = tested on: Cryptococcus gattii species complex; assay: Antimicrobial activity against Cryptococcus gattii serotype B isolate RB-17 assessed as concentration required for heteroresistance; format: functional, Cryptococcus bacillisporus
[4] = tested on: Cryptococcus gattii species complex; assay: Antimicrobial activity against Cryptococcus gattii serotype B isolate RB14 assessed as heteroresistant isolates at 32 ug/ml; format: functional, Cryptococcus bacillisporus
Summary of the method: (§2)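 Population analysis: saline cell suspensions (1 × 103 to 4 × 10^3 CFU/ml) plated on plain YPD agar or YPD agar with various fluconazole concentrations; growth recorded after 72 h at 30°C; percentage of resistant subpopulation at each drug level calculated relative to drug-free plate growth.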

[5] = tested on: Cryptococcus gattii species complex; assay: Antimicrobial activity against Cryptococcus gattii serotype C isolate H0058-1-2086 assessed as concentration required for heteroresistance; format: functional, Cryptococcus bacillisporus
[6] = tested on: Cryptococcus gattii species complex; assay: Antimicrobial activity against Cryptococcus gattii serotype B isolate NIH200 assessed as heteroresistant isolates at 4 ug/ml; format: functional, Cryptococcus bacillisporus; summary of the method: as §1
[7] = tested on: Cryptococcus gattii species complex; assay: Antimicrobial activity against Cryptococcus gattii serotype B isolate NIH286 assessed as heteroresistant isolates at 8 ug/ml; format: functional, Cryptococcus bacillisporus; summary of the method: as §1
[8] = tested on: Cryptococcus deuterogattii; assay: Antimicrobial activity against Cryptococcus gattii serotype B isolate NIH444 assessed as heteroresistant isolates at 2 ug/ml; format: functional, Cryptococcus bacillisporus; summary of the method: as §1
[9] = tested on: Cryptococcus gattii species complex; assay: Antimicrobial activity against Cryptococcus gattii serotype C isolate H0058-1-1686 assessed as heteroresistant isolates at 4 ug/ml; format: functional, Cryptococcus bacillisporus; summary of the method: as §2
[10] = tested on: Cryptococcus gattii species complex; assay: Antimicrobial activity against Cryptococcus gattii serotype B isolate NIH535 assessed as concentration required for heteroresistance; format: functional, Cryptococcus bacillisporus
Summary of the method: (§3)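 Fluconazole spot test: 10-fold serial dilutions of each single-colony-purified strain spotted on YPD agar alone and YPD agar with fluconazole at 4 to 128 μg/ml. The level of heteroresistance to fluconazole (LHF) is the lowest drug concentration at which minor resistant subpopulations emerge within the spot.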

[11] = tested on: Cryptococcus gattii species complex; assay: Antimicrobial activity against Cryptococcus gattii serotype C isolate NIH113 assessed as heteroresistant isolates at 8 ug/ml; format: functional, Cryptococcus bacillisporus; summary of the method: as §2
[12] = tested on: Cryptococcus gattii species complex; assay: Antimicrobial activity against Cryptococcus gattii serotype B isolate B4506 assessed as heteroresistant isolates at 2 ug/ml; format: functional, Cryptococcus bacillisporus; summary of the method: as §1
[13] = tested on: Cryptococcus gattii species complex; assay: Antimicrobial activity against Cryptococcus gattii serotype C isolate NIH312 assessed as concentration required for heteroresistance; format: functional, Cryptococcus bacillisporus
Summary of the method: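 […] on YPD agar at 4 to 128 μg/ml. The lowest drug concentration at which minor resistant subpopulations emerged within the patch was scored as the strain's level of heteroresistance.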

[14] = tested on: Cryptococcus gattii species complex; assay: Antimicrobial activity against Cryptococcus gattii serotype B isolate B5765 assessed as heteroresistant isolates at 4 ug/ml; format: functional, Cryptococcus bacillisporus; summary of the method: as §1
[15] = tested on: Cryptococcus gattii species complex; assay: Antimicrobial activity against Cryptococcus gattii serotype B isolate NIH198 assessed as heteroresistant isolates at 16 ug/ml; format: functional, Cryptococcus bacillisporus; summary of the method: as §1
[16] = tested on: Cryptococcus bacillisporus; assay: Antimicrobial activity against Cryptococcus gattii serotype C isolate NIH191 assessed as heteroresistant isolates at 8 ug/ml; format: functional
Summary of the method: (§4)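 Cell suspensions of 1 × 10^3 to 4 × 10^3 CFU/ml were made in sterile saline and plated on plain YPD agar or YPD agar with various fluconazole concentrations. Plates were incubated at 30°C for 72 h, and the percentage of resistant subpopulation emerging was recorded.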

[17] = tested on: Cryptococcus gattii species complex; assay: Antimicrobial activity against Cryptococcus gattii serotype B isolate RB-33 assessed as concentration required for heteroresistance; format: functional, Cryptococcus bacillisporus
[18] = tested on: Cryptococcus gattii species complex; assay: Antimicrobial activity against Cryptococcus gattii serotype B isolate B5765 assessed as heteroresistant isolates at 8 ug/ml; format: functional, Cryptococcus bacillisporus; summary of the method: as §1
[19] = tested on: Cryptococcus gattii species complex; assay: Antimicrobial activity against Cryptococcus gattii serotype B isolate B5765 assessed as concentration required for heteroresistance; format: functional, Cryptococcus bacillisporus; summary of the method: as §3
[20] = tested on: Cryptococcus gattii species complex; assay: Antimicrobial activity against Cryptococcus gattii serotype B isolate VPB572-058 assessed as heteroresistant isolates at 32 ug/ml; format: functional, Cryptococcus bacillisporus; summary of the method: as §2
[21] = tested on: Cryptococcus bacillisporus; assay: Antimicrobial activity against Cryptococcus gattii serotype C isolate NIH191 assessed as heteroresistant isolates at 4 ug/ml; format: functional; summary of the method: as §2
[22] = tested on: Cryptococcus gattii species complex; assay: Antimicrobial activity against Cryptococcus gattii serotype B isolate NIH286 assessed as heteroresistant isolates at 4 ug/ml; format: functional, Cryptococcus bacillisporus; summary of the method: as §1
[23] = tested on: Cryptococcus gattii species complex; assay: Antimicrobial activity against Cryptococcus gattii serotype B isolate NIH367 assessed as heteroresistant isolates at 2 ug/ml; format: functional, Cryptococcus bacillisporus; summary of the method: as §1
[24] = tested on: Cryptococcus gattii species complex; assay: Antimicrobial activity against fluconazole-resistant Cryptococcus gattii serotype B isolate RB14 at 256 ug/ml; format: functional, organism-based; conditions: Cryptococcus bacillisporus
[25] = tested on: Cryptococcus gattii species complex; assay: Antimicrobial activity against Cryptococcus gattii serotype B isolate NIH367 assessed as heteroresistant isolates at 16 ug/ml; format: functional, Cryptococcus bacillisporus; summary of the method: as §1
[26] = tested on: Cryptococcus gattii species complex; assay: Antimicrobial activity against fluconazole-resistant Cryptococcus gattii serotype B isolate RAM15 at 256 ug/ml; format: functional, organism-based; conditions: Cryptococcus bacillisporus
[27] = tested on: Cryptococcus gattii species complex; assay: Antimicrobial activity against Cryptococcus gattii serotype B isolate RB-4 assessed as concentration required for heteroresistance; format: functional, Cryptococcus bacillisporus
[28] = tested on: Cryptococcus gattii species complex; assay: Antimicrobial activity against Cryptococcus gattii serotype C isolate NIH18 assessed as heteroresistant isolates at 4 ug/ml; format: functional, Cryptococcus bacillisporus; summary of the method: as §2
[29] = tested on: Cryptococcus gattii species complex; assay: Antimicrobial activity against Cryptococcus gattii serotype C isolate NIH298 assessed as heteroresistant isolates at 8 ug/ml; format: functional, Cryptococcus bacillisporus; summary of the method: as §4
[30] = tested on: Cryptococcus gattii species complex; assay: Antimicrobial activity against Cryptococcus gattii serotype B isolate NIH754 assessed as heteroresistant isolates at 2 ug/ml; format: functional, Cryptococcus bacillisporus; summary of the method: as §1
[31] = tested on: Cryptococcus gattii species complex; assay: Antimicrobial activity against Cryptococcus gattii serotype C isolate H0058-1-818 assessed as heteroresistant isolates at 8 ug/ml; format: functional, Cryptococcus bacillisporus; summary of the method: as §2
[32] = tested on: Cryptococcus gattii species complex; assay: Antimicrobial activity against Cryptococcus gattii serotype C isolate H0058-1-1686 assessed as heteroresistant isolates at 16 ug/ml; format: functional, Cryptococcus bacillisporus; summary of the method: as §2
[33] = tested on: Cryptococcus gattii species complex; assay: Antimicrobial activity against Cryptococcus gattii serotype C isolate H0058-1-1941 assessed as heteroresistant isolates at 8 ug/ml; format: functional, Cryptococcus bacillisporus; summary of the method: as §2
[34] = tested on: Cryptococcus gattii species complex; assay: Antimicrobial activity against Cryptococcus gattii serotype B isolate NIH535 assessed as heteroresistant isolates at 4 ug/ml; format: functional, Cryptococcus bacillisporus; summary of the method: as §1
[35] = tested on: Cryptococcus deuterogattii; assay: Antimicrobial activity against Cryptococcus gattii serotype B isolate NIH444 assessed as heteroresistant isolates at 32 ug/ml; format: functional, Cryptococcus bacillisporus; summary of the method: as §1
[36] = tested on: Cryptococcus gattii species complex; assay: Antimicrobial activity against Cryptococcus gattii serotype C isolate NIH34 assessed as heteroresistant isolates at 16 ug/ml; format: functional, Cryptococcus bacillisporus; summary of the method: as §4
[37] = tested on: Cryptococcus gattii species complex; assay: Antimicrobial activity against Cryptococcus gattii serotype B isolate NIH281 assessed as concentration required for heteroresistance; format: functional, Cryptococcus bacillisporus; summary of the method: as §3
[38] = tested on: Cryptococcus gattii species complex; assay: Antimicrobial activity against Cryptococcus gattii serotype C isolate NIH187 assessed as concentration required for heteroresistance; format: functional, Cryptococcus bacillisporus
[39] = tested on: Cryptococcus gattii species complex; assay: Antimicrobial activity against Cryptococcus gattii serotype B isolate NIH184 assessed as heteroresistant isolates at 16 ug/ml; format: functional, Cryptococcus bacillisporus; summary of the method: as §1
[40] = tested on: Cryptococcus gattii species complex; assay: Antimicrobial activity against Cryptococcus gattii serotype B isolate RB-3 assessed as concentration required for heteroresistance; format: functional, Cryptococcus bacillisporus
[41] = tested on: Cryptococcus gattii species complex; assay: Antimicrobial activity against Cryptococcus gattii serotype C isolate H0058-1-2023 assessed as heteroresistant isolates at 2 ug/ml; format: functional, Cryptococcus bacillisporus; summary of the method: as §2
[42] = tested on: Cryptococcus gattii species complex; assay: Antimicrobial activity against Cryptococcus gattii serotype C isolate NIH113 assessed as heteroresistant isolates at 16 ug/ml; format: functional, Cryptococcus bacillisporus; summary of the method: as §2
[43] = tested on: Cryptococcus gattii species complex; assay: Antimicrobial activity against Cryptococcus gattii serotype B isolate NIH184 assessed as heteroresistant isolates at 8 ug/ml; format: functional, Cryptococcus bacillisporus; summary of the method: as §1

## OC(Cn1cncn1)(Cn1cncn1)c1ccc(F)cc1F [FLUCONAZOLE]
[1]
  Activity: 32 µg/mL
[2]
  Activity: 100%
[3]
  Activity: 32 µg/mL
[4]
  Activity: 0.8%
[5]
  Activity: 32 µg/mL
[6]
  Activity: 0.1%
[7]
  Activity: 100%
[8]
  Activity: 100%
[9]
  Activity: 100%
[10]
  Activity: 4 µg/mL
[11]
  Activity: 100%
[12]
  Activity: 100%
[13]
  Activity: 32 µg/mL
[14]
  Activity: 100%
[15]
  Activity: 1.9%
[16]
  Activity: 100%
[17]
  Activity: 32 µg/mL
[18]
  Activity: 100%
[19]
  Activity: 16 µg/mL
[20]
  Activity: 1.6%
[21]
  Activity: 100%
[22]
  Activity: 100%
[23]
  Activity: 100%
[24]
  Activity: inactive
[25]
  Activity: 9%
[26]
  Activity: inactive
[27]
  Activity: 32 µg/mL
[28]
  Activity: 100%
[29]
  Activity: 100%
[30]
  Activity: 100%
[31]
  Activity: 100%
[32]
  Activity: 100%
[33]
  Activity: 100%
[34]
  Activity: 0.1%
[35]
  Activity: 0.5%
[36]
  Activity: 0.22%
[37]
  Activity: 4 µg/mL
[38]
  Activity: 32 µg/mL
[39]
  Activity: 35%
[40]
  Activity: 8 µg/mL
[41]
  Activity: 100%
[42]
  Activity: 100%
[43]
  Activity: 100%
